From ChEMBL document CHEMBL1138390, “Synthesis and biological evaluation of novel T-type calcium channel blockers” (Bioorg Med Chem Lett, 2007)
pIC50: −log10 of the molar value.

How the values were obtained:
[1] = biological target: T1, Voltage-dependent T-type calcium channel subunit alpha-1G (Homo sapiens, UniProt O43497); test: Inhibition of T-type calcium channel Cav3.1 expressed in HEK293 cells co-expressing alpha1G subunit by whole-cell patch clamp method; format: cell-based
[2] = biological target: Voltage-dependent T-type calcium channel subunit alpha-1H (Homo sapiens) (UniProt O95180); test: Inhibition of T-type calcium channel Cav3.2 expressed in Xenopus oocytes coexpressing alpha-1H subunit at 100 uM by two-electrode voltage clamp method
Chain of Voltage-dependent T-type calcium channel subunit alpha-1H (Homo sapiens) (O95180 whole entry): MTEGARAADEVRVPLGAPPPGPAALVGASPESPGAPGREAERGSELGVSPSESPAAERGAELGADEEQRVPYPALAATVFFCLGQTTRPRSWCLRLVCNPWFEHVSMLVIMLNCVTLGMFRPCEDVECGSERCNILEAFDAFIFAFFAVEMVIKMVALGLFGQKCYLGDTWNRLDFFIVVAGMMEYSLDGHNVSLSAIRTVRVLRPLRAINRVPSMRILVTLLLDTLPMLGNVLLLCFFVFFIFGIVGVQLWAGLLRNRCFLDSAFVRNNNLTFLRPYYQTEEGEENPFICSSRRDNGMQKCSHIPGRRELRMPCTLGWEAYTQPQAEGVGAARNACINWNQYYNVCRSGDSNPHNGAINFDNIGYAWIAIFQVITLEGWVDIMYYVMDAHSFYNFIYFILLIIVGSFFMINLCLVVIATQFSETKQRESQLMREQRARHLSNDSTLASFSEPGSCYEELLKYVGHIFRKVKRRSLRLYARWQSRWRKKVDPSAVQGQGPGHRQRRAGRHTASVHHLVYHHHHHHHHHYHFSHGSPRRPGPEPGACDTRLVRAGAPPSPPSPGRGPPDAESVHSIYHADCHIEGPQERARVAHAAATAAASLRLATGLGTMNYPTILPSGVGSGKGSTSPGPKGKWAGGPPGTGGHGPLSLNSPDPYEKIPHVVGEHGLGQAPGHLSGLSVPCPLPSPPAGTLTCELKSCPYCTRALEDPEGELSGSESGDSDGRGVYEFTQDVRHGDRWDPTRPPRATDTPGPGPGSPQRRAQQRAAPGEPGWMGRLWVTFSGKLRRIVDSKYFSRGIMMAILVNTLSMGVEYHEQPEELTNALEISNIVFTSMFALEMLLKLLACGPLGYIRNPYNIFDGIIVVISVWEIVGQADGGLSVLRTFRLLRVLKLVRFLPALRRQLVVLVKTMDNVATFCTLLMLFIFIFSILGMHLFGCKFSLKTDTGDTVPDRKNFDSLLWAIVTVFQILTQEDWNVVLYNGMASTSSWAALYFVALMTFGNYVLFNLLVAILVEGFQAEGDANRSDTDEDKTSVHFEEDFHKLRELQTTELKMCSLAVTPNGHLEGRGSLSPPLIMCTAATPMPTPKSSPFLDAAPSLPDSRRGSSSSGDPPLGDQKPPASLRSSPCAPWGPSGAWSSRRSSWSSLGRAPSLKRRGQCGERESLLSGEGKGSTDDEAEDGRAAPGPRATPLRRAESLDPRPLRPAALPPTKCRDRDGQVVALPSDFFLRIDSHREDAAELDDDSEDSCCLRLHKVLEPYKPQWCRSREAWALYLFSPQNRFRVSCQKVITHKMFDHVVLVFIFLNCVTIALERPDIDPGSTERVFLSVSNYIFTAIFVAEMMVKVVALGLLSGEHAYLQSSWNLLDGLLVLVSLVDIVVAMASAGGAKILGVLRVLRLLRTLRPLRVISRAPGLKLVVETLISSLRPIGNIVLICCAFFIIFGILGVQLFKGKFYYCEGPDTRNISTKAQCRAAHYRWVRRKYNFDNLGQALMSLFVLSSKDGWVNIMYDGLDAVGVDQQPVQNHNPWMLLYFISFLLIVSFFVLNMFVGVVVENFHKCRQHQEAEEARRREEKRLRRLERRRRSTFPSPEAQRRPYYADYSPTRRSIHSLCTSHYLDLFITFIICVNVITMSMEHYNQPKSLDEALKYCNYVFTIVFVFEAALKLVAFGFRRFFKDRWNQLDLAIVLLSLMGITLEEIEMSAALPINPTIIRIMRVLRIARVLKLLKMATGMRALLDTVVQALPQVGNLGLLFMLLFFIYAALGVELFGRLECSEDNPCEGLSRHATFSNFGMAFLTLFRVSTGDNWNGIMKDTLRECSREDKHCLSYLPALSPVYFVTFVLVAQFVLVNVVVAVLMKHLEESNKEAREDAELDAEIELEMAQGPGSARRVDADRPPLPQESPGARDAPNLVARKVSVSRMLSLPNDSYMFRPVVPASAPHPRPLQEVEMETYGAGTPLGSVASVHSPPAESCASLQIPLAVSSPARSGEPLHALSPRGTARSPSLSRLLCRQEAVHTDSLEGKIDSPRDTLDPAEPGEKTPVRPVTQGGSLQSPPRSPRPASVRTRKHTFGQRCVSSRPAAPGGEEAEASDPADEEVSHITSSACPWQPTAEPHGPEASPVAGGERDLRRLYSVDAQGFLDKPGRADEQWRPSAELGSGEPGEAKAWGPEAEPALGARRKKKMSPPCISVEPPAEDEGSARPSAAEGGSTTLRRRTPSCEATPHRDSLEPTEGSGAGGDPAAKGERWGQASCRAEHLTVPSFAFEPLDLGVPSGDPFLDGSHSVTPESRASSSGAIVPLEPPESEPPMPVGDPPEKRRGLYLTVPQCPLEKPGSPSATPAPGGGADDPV

[3] = biological target: T1, Voltage-dependent T-type calcium channel subunit alpha-1G; test: Inhibition of T-type calcium channel Cav3.1 expressed in HEK293 cells co-expressing alpha1G subunit at 10 uM by whole-cell patch clamp method; format: cell-based
In short: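 α1G T-type channel expressed in HEK293 cells, whole-cell patch clamp. Percent inhibition of α1G currents at a single test concentration, given as mean ± SE from n ≥ 4 repeats. IC50 is the molar concentration giving 50% current inhibition, obtained by fitting raw data to dose–response curves.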

[4] = biological target: Voltage-dependent N-type calcium channel subunit alpha-1B (Homo sapiens) (UniProt Q00975); test: Inhibition of N-type calcium channel expressed in HEK293 cells co-expressing Alpha-1B subunit at 10 uM; format: cell-based
In short: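 N-type α1B channel expressed in HEK293 cells. Percent current inhibition at a single test concentration, reported as mean ± SE from n ≥ 4 repeated measurements. Inhibition below 1% was recorded as no blocking.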

Homo sapiens = species on record: Homo sapiens; test: Selectivity index, ratio of T-type calcium channel Cav3.1 to N-type calcium channel at 10 uM

T1 sequence (O43497 whole entry): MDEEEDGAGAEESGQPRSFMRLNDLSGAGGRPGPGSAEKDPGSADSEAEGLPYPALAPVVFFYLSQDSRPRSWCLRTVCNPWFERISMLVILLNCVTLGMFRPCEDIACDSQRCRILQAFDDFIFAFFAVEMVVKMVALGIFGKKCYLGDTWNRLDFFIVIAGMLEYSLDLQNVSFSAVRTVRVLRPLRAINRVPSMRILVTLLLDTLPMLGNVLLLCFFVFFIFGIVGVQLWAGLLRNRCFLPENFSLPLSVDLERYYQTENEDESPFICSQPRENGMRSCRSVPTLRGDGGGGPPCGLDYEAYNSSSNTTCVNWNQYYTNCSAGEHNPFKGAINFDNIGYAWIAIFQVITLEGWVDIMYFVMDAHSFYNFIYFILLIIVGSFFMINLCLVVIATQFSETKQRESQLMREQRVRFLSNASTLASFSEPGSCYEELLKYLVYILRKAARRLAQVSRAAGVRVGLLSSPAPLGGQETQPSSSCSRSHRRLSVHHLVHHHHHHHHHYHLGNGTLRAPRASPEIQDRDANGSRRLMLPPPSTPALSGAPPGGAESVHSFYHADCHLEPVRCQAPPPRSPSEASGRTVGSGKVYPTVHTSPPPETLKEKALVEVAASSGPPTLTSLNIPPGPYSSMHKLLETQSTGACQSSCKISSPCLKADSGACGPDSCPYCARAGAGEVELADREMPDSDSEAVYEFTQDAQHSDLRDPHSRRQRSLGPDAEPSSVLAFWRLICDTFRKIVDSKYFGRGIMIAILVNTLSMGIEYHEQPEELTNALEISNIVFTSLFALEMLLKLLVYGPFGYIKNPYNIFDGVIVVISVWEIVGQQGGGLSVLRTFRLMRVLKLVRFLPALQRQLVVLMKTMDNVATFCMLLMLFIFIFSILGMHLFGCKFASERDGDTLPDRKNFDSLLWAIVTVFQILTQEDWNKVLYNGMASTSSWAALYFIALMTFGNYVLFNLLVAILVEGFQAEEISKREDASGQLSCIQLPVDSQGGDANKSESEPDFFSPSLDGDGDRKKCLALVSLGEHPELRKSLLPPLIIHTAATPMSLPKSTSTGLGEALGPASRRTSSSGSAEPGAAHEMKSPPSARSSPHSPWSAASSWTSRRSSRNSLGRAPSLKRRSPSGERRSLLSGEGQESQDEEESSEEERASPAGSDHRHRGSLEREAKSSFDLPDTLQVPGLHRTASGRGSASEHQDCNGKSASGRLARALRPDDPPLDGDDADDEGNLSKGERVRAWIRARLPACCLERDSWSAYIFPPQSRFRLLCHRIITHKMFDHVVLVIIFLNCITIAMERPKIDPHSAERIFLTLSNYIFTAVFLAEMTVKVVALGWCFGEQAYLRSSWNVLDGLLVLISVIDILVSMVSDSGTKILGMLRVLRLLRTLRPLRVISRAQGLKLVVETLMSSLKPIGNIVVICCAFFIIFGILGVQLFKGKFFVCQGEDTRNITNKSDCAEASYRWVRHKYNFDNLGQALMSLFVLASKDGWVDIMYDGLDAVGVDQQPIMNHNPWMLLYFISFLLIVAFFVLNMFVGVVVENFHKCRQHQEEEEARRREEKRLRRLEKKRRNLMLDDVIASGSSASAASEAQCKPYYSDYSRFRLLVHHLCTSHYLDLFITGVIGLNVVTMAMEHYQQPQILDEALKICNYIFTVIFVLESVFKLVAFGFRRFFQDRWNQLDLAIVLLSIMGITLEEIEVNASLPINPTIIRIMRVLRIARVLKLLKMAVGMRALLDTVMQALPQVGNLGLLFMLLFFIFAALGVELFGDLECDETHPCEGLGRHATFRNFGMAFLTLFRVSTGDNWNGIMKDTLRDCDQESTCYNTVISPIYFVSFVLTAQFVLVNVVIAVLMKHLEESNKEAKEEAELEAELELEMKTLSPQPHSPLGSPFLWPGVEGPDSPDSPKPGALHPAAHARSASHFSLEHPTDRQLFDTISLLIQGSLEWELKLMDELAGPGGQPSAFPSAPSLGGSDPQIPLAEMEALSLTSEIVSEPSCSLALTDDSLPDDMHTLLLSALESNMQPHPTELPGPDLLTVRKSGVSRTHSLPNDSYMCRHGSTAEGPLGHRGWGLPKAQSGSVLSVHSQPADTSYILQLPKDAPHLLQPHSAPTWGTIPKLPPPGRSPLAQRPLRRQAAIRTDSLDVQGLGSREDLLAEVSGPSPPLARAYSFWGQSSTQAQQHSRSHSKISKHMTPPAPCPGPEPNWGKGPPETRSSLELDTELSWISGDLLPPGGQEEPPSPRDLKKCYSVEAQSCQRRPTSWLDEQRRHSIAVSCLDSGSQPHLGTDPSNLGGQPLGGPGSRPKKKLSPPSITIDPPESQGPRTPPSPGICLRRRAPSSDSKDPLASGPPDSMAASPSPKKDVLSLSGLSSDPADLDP

pIC50 [1] | inhibition [2] | inhibition [3] | inhibition [4] | Ratio (Homo sapiens) | SMILES
6.47 | 88% | 94.9% | 36.5% | 2.6 | COC(=O)CC1c2ccccc2N=C(N(C)CCCCCN2CCCC2)N1c1ccc(-c2ccccc2)cc1 (stereo unspecified)
 |  |  |  | 10.1 | NCCCCCNC1=Nc2ccccc2C(CC(=O)NCc2ccccc2)N1c1ccc(-c2ccccc2)cc1 (stereo unspecified)
 |  |  |  | > 100 | COC(=O)CC1c2ccccc2N=C(NCCCCCN)N1c1ccc(-c2ccccc2)cc1 (stereo unspecified)
 | 95.5% | 88.1% | 11.7% | 7.5 | CN(CCCCCN1CCCC1)C1=Nc2ccccc2C(CC(=O)NCc2ccccc2)N1c1ccc(-c2ccccc2)cc1 (stereo unspecified)
5.38 | 82.7% | 68.1% | 46.3% | 1.5 | CN(CCCCCN1CCCC1)C1=Nc2ccccc2C(CC(=O)NCc2ccccc2)N1c1ccccc1 (stereo unspecified)
5.23 | 47.7% | 59.5% | 10.7% | 5.6 | COC(=O)CC1c2ccccc2N=C(N(C)CCCCCN2CCCC2)N1c1ccccc1 (stereo unspecified)
